Schizont size and IC50 data for 47 compounds are collected here from ChEMBL document CHEMBL1789904, “Imaging of Plasmodium liver stages to drive next-generation antimalarial drug discovery” (Science, 2011).

The assay concerns Plasmodium yoelii. Kind of assay: NOVARTIS: Antimalarial liver stage activity measured as reduction in Plasmodium yoelii schizont area in HepG2-A16-CD81 cells by immuno-fluorescence, and median schizont size at 10uM compound concentration. In kind it is functional, organism-based. The following applies: for IC50: Plasmodium yoelii, HepG2-A16-CD81. Summed up:
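Host and parasite nuclei stained with Hoechst 33342, parasites with αPyHSP70 antibody; 25 images per well by high-content imaging; median parasite (schizont) area measured by automated image analysis, ~50 schizonts per experiment, two or more independent experiments.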

The IC50 is the concentration at which inhibition is half-maximal. Low readings indicate greater potency, high ones weaker potency. The compound `CC[n+]1c(/C=C/N(C)c2ccccc2)n(-c2ccccc2)c2ccc(-c3nc4ccccc4s3)cc21` showed a Schizont size of 20.14 um and an IC50 of 14 nM.

Take `Cc1nc([P+](c2ccccc2)(c2ccccc2)c2ccccc2)c(SCc2ccccc2)o1.[O-][Cl+3]([O-])([O-])[O-]`: the Schizont size was found to be 31.83 um and the IC50 is 33.5 nM.

On to `Cl.OCCNc1nc(Nc2ccccc2)nc2ccccc12`, for which the Schizont size is on record as 62.1 um and the midpoint of inhibition, the IC50, lay at 47.9 nM.

`CCOc1ccc(N2C(N)=NC(N)=NC2(C)C)cc1.Cl`: the Schizont size came out at 35.59 um and the IC50 turned out to be 46.8 nM.

`CCOC(=O)c1cn(CC)c2cc(N(C)CCc3ccc(OC)c(OC)c3)c(F)cc2c1=O`: the Schizont size came to 23.69 um and the IC50 came to 42.1 nM.

In turn, `COC(OC)C(C)=NNC(N)=S` yielded a Schizont size of 78.8 um and an IC50 of 4.93 nM.

In turn, `CC1(C)N=C(N)N=C(N)N1c1ccc(I)cc1.Cl` had a Schizont size of 33.82 um and an IC50 of 10 nM.

Regarding `Cc1ccc(N2C(N)=NC(N)=NC2(C)C)cc1.Cl`, the Schizont size was found to be 35.07 um and half-maximal inhibition (IC50) was put at 10 nM.

In the case of `CC1(C)C2CCC(C2)C1(C)NC(=S)NN=Cc1ccccn1` (centres undefined), the Schizont size was determined as 28.29 um and the IC50 is 17.4 nM.

`Cc1ccc(CSCc2ccc(C(=O)NC3CC3)o2)cc1` displayed a Schizont size of 25.36 um and an IC50 of 47.3 nM.

With `CC[n+]1c(/C=C/C=C2\N(C)c3ccccc3C2(C)C)n(-c2ccccc2)c2cc(Cl)ccc21`, the Schizont size came out at 12.53 um and the IC50 was found to be 13.6 nM.

In turn, `CCC(C)(C)c1ccc(OCCCC[n+]2cccc(C)c2C)c(C(C)(C)CC)c1.[Br-]` had a Schizont size of 12.53 um and an IC50 of 45.5 nM.

Regarding `c1ccc(-c2cc(N3CCN(c4ccccn4)CC3)nc(-c3ccccn3)n2)nc1`, the Schizont size turned out to be 24.32 um and the IC50 turned out to be 17.5 nM.

In the case of `CCCCCC[P+](N(CCC)CCC)(N(CCC)CCC)N(CCC)CCC`, the Schizont size was determined as 30.27 um and the IC50 came out at 49.1 nM.

`Cc1ccc2nc3nc4c(C)cccc4c(N)c3cc2c1` showed a Schizont size of 22.23 um and an IC50 of 47.4 nM.

Compound `CCCCN1C=CC=C/C1=C\c1sc2ccccc2[n+]1CC` displayed a Schizont size of 18.47 um and a half-inhibitory concentration (IC50) of 10.9 nM.

The compound `CCCc1ccc(C(=O)NC(=O)c2ccccc2O)cc1` yielded a Schizont size of 23.17 um and an IC50 of 4.18 nM.

As to `CCCCCc1ccc(OCCCC[n+]2cccc(C)c2)c(CCCCC)c1.[Cl-]`, the Schizont size is reported as 23.48 um and the IC50 was 34.6 nM.

The compound `CCCCN(CCCC)[P+](N(CCCC)CCCC)(N(CCCC)CCCC)N(CCCC)CCCC` yielded a Schizont size of 24.32 um and an IC50 of 11.5 nM.

Consider `CCN1C=C(c2ccc(C)cc2)S/C1=C\c1sc2ccccc2[n+]1C`, for which the Schizont size came out at 37.89 um and half-maximal inhibition (IC50) required 4.5 nM.

Take `Cc1ccc(-c2nn3c(O)c4c(nc3c2C)CCCC4)cc1`: the Schizont size came to 28.7 um and inhibition was half-maximal at 11.3 nM (IC50).

Regarding `Fc1ccc2nc(Nc3nc(-c4ccccn4)cs3)sc2c1`, the Schizont size is reported as 22.86 um and the midpoint of inhibition, the IC50, lay at 43.8 nM.

In turn, `CCOc1ccc(CN(C(=O)COc2ccc(Cl)cc2)C(C)CCCN(CC)CC)cc1.O=C(O)C(F)(F)F` (centres undefined) registered a Schizont size of 55.32 um and an IC50 of 20.4 nM.

Compound `CCOC(=O)c1ccc2nc(-c3ccccc3)cc(O)c2c1` returned a Schizont size of 20.67 um and an IC50 of 20 nM.

In the case of `CN(Cc1ccccc1)C(=O)CSc1nc(NCc2ccccc2)c2ccccc2n1`, the Schizont size was found to be 67.84 um and it took 7.13 nM to reach half-maximal inhibition (IC50).

The compound `COc1cccc(N2C(N)=NC(N)=NC2(C)C)c1.Cl` registered a Schizont size of 38.1 um and an IC50 of 29.5 nM.

As to `C/C=C/[P+](c1ccccc1)(c1ccccc1)c1ccccc1`, the Schizont size was 26.09 um and it took 49.4 nM to reach half-maximal inhibition (IC50).

As for `C1CCC(NP2(NC3CCCCC3)=NP(NC3CCCCC3)(NC3CCCCC3)=NP(NC3CCCCC3)(NC3CCCCC3)=N2)CC1`, the Schizont size was found to be 33.82 um and the half-inhibitory concentration (IC50) was found to be 18.6 nM.

As to `O=C(NC(=C(Cl)Cl)[P+](c1ccccc1)(c1ccccc1)c1ccccc1)c1ccc(F)cc1`, the Schizont size is 26.93 um and the IC50 is 14.5 nM.

For `Cc1oc2c(c1C(=O)NC1CCS(=O)(=O)C1)C(=O)c1ccccc1C2=O` (centres undefined), the Schizont size is 17.54 um and the IC50 came out at 2.29 nM.

For the compound `CCOC(=O)c1ccc(NC(=O)CSc2nc(NCc3ccccc3)c3ccccc3n2)cc1`, the Schizont size was determined as 69.2 um and the IC50 was found to be 38.1 nM.

For `CC[n+]1c(/C=C/C=C2\N(C)c3ccccc3C2(C)C)n(Cc2ccccc2)c2ccccc21`, the Schizont size is 13.99 um and inhibition was half-maximal at 6.76 nM (IC50).

Consider `Cc1ccc(-n2c(-c3ccccc3)cc(C=NNC(=O)c3cccc(-n4c(C)ccc4C)c3)c2-c2ccccc2)cc1`, for which the Schizont size came to 30.06 um and the IC50 turned out to be 47.9 nM.

Take `Cc1ccc(-n2c(-c3ccccc3)cc(C=NNC(=O)c3cccc(O)c3)c2-c2ccccc2)cc1`: the Schizont size stood at 26.72 um and the IC50 stood at 20.2 nM.

Turning to `O=C(NC1CC1)C1CCN(c2cccc3c2C(=O)N(Cc2cccc(C(F)(F)F)c2)C3=O)CC1`, the Schizont size turned out to be 24.01 um and the midpoint of inhibition, the IC50, lay at 29.3 nM.

Take `CC1(C)N=C(N)N=C(N)N1c1ccc(F)cc1.Cl`: the Schizont size was 38.93 um and the IC50 came out at 18.9 nM.

In the case of `S=C(NN=Cc1ccccn1)NC1CC2CC1C1C=CCC21` (centres undefined), the Schizont size is 27.45 um and the IC50 came out at 25.6 nM.

As for `CN1C(=O)N(C)C(NNC(N)=S)C1NNC(N)=S` (centres undefined), the Schizont size is recorded as 117.53 um and the IC50 was 15 nM.

The compound `CCOC(=O)c1cnc2c3c(ccc2c1O)CCCC3` gave a Schizont size of 26.2 um and an IC50 of 10.8 nM.

Consider `Cc1cccc(N2C(N)=NC(N)=NC2(C)C)c1.Cl`, for which the Schizont size worked out at 38.51 um and the midpoint of inhibition, the IC50, lay at 4.25 nM.

For the compound `CCN1/C(=C/c2ccc3ccccc3[n+]2CC)Sc2sc3ccccc3c21`, the Schizont size is 32.77 um and the IC50 came out at 6.21 nM.

`c1ccc(-c2ccc(-c3ccccn3)nc2)nc1` returned a Schizont size of 22.34 um and an IC50 of 39.4 nM.

The compound `CCC(/C=C1\Sc2ccc(OC)cc2N1CCCS(=O)(=O)O)=C\c1sc2ccc(OC)cc2[n+]1CCCS(=O)(=O)O` showed a Schizont size of 18.06 um and an IC50 of 11.2 nM.

On to `CCOc1ccc2ncc(S(=O)(=O)c3ccc(OC)cc3)c(N3CCN(C)CC3)c2c1`, for which the Schizont size worked out at 63.67 um and the IC50 came out at 10.7 nM.

`CCN1C(C)=C(C)S/C1=C\c1ccc2cc(C)ccc2[n+]1C` yielded a Schizont size of 14.93 um and an IC50 of 11.3 nM.

Regarding `CN(C)c1ccc(C(=Cc2cc(-c3ccccc3)cc(-c3ccccc3)[o+]2)c2ccc(N(C)C)cc2)cc1`, the Schizont size is given as 26.72 um and the half-maximal inhibitory concentration (IC50) worked out at 51.9 nM.

On to `C=CC[n+]1c(C=C2C=CN(C)C=C2)sc2ccccc21.[I-]`, for which the Schizont size was 26.72 um and the IC50 was determined as 13.2 nM.
